In brackets after ≈: the same amount, converted by molar mass.
Assays:
Assay type in all cases: functional
Candida albicans = test: Antifungal activity against Candida albicans after 24 hrs by microbroth dilution method
Procedure, shortened: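 Broth microdilution following NCCLS methods, with drug dilutions in growth medium. Inoculated plates were incubated at 35 C and read at 24 h. MIC80 is the first well showing roughly 80% less growth than the drug-free well. Fluconazole and itraconazole served as positive controls.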

Candida parapsilosis = test: Antifungal activity against Candida parapsilosis ATCC 22019 by micro-broth dilution method; settings: Lodderomyces parapsilosis
Procedure, shortened: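 Candida parapsilosis ATCC22019 was the quality-control strain tested in every assay. Microbroth dilution followed NCCLS methods, with incubation at 35 C in growth medium. MIC80 is the first well with about 80% growth reduction relative to the drug-free control. Fluconazole and itraconazole were the positive controls.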

Cryptococcus neoformans = test: Antifungal activity against Cryptococcus neoformans after 72 hrs by micro-broth dilution method
Procedure, shortened: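 Cryptococcus neoformans was tested by NCCLS broth microdilution, with drug diluted in growth medium and incubation at 35 C. MIC was read at 72 h as MIC80, the first well with about 80% growth reduction compared with the drug-free well. Fluconazole and itraconazole were the positive controls.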

Candida tropicalis = test: Antifungal activity against Candida tropicalis by micro-broth dilution method
Procedure, shortened: (§1)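 NCCLS microbroth dilution: drugs diluted in growth medium, inoculated, then incubated at 35 C. The endpoint was MIC80, the first well with approximately 80% less growth than the drug-free well. Fluconazole and itraconazole were run as positive controls.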

Pichia kudriavzevii = test: Antifungal activity against Candida krusei ATCC 6258 by micro-broth dilution method; procedure, shortened: as §1
Nakaseomyces glabratus = test: Antifungal activity against Torulopsis glabrata by micro-broth dilution method; procedure, shortened: as §1

| SMILES | MIC80 (Candida albicans) | MIC80 (Candida parapsilosis) | MIC80 (Cryptococcus neoformans) | MIC80 (Candida tropicalis) | MIC80 (Pichia kudriavzevii) | MIC80 (Nakaseomyces glabratus) |
| --- | --- | --- | --- | --- | --- | --- |
| O=[N+]([O-])c1ccc(/C=N/c2ccc(N3CCN(CC(O)(Cn4cncn4)c4ccc(F)cc4F)CC3)cc2)cc1 (stereo not drawn) | > 64 µg/mL | 4 µg/mL (≈ 7.31 µM) | > 64 µg/mL | > 64 µg/mL | 4 µg/mL (≈ 7.31 µM) | 8 µg/mL (≈ 14.6 µM) |
| O=[N+]([O-])c1cccc(/C=N/c2ccc(N3CCN(CC(O)(Cn4cncn4)c4ccc(F)cc4F)CC3)cc2)c1 (stereo not drawn) | 64 µg/mL (≈ 117 µM) | 4 µg/mL (≈ 7.31 µM) | 16 µg/mL (≈ 29.2 µM) | > 64 µg/mL | 8 µg/mL (≈ 14.6 µM) | 4 µg/mL (≈ 7.31 µM) |
| OC(CN1CCN(c2ccc(/N=C/c3ccc(Cl)c(Cl)c3)cc2)CC1)(Cn1cncn1)c1ccc(F)cc1F (stereo not drawn) | 1 µg/mL (≈ 1.75 µM) | 8 µg/mL (≈ 14 µM) | > 64 µg/mL | > 64 µg/mL | 16 µg/mL (≈ 28 µM) | > 64 µg/mL |
| Cc1ccc(/C=N/c2ccc(N3CCN(CC(O)(Cn4cncn4)c4ccc(F)cc4F)CC3)cc2)cc1 (stereo not drawn) | 1 µg/mL (≈ 1.94 µM) | 2 µg/mL (≈ 3.87 µM) | > 64 µg/mL | > 64 µg/mL | 4 µg/mL (≈ 7.74 µM) | 16 µg/mL (≈ 31 µM) |
| Oc1ccc(/C=N/c2ccc(N3CCN(CC(O)(Cn4cncn4)c4ccc(F)cc4F)CC3)cc2)cc1 (stereo not drawn) | 32 µg/mL (≈ 61.7 µM) | 1 µg/mL (≈ 1.93 µM) | 4 µg/mL (≈ 7.71 µM) | > 64 µg/mL | 4 µg/mL (≈ 7.71 µM) | 8 µg/mL (≈ 15.4 µM) |
| COc1cccc(/C=N/c2ccc(N3CCN(CC(O)(Cn4cncn4)c4ccc(F)cc4F)CC3)cc2)c1O (stereo not drawn) | > 64 µg/mL | 4 µg/mL (≈ 7.29 µM) | 64 µg/mL (≈ 117 µM) | > 64 µg/mL | 16 µg/mL (≈ 29.2 µM) | 16 µg/mL (≈ 29.2 µM) |
| OC(CN1CCN(c2ccc(/N=C/c3ccc(Cl)cc3)cc2)CC1)(Cn1cncn1)c1ccc(F)cc1F (stereo not drawn) | 0.5 µg/mL (≈ 0.931 µM) | 1 µg/mL (≈ 1.86 µM) | 32 µg/mL (≈ 59.6 µM) | > 64 µg/mL | 4 µg/mL (≈ 7.45 µM) | > 64 µg/mL |
| OC(CN1CCN(c2ccc(/N=C/c3ccc(Br)cc3)cc2)CC1)(Cn1cncn1)c1ccc(F)cc1F (stereo not drawn) | 64 µg/mL (≈ 110 µM) | 2 µg/mL (≈ 3.44 µM) | 32 µg/mL (≈ 55 µM) | > 64 µg/mL | 8 µg/mL (≈ 13.8 µM) | > 64 µg/mL |
| OC(CN1CCN(c2ccc(/N=C/c3ccc4c(c3)OCO4)cc2)CC1)(Cn1cncn1)c1ccc(F)cc1F (stereo not drawn) | 16 µg/mL (≈ 29.3 µM) | 2 µg/mL (≈ 3.66 µM) | 32 µg/mL (≈ 58.5 µM) | > 64 µg/mL | 4 µg/mL (≈ 7.32 µM) | 16 µg/mL (≈ 29.3 µM) |
| OC(CN1CCN(c2ccc(/N=C/c3ccc(F)cc3)cc2F)CC1)(Cn1cncn1)c1ccc(F)cc1F (stereo not drawn) | 4 µg/mL (≈ 7.43 µM) | 32 µg/mL (≈ 59.4 µM) | 8 µg/mL (≈ 14.9 µM) | > 64 µg/mL | 8 µg/mL (≈ 14.9 µM) | 8 µg/mL (≈ 14.9 µM) |
| OC(CN1CCN(c2ccc(/N=C/c3ccc(Cl)cc3)cc2F)CC1)(Cn1cncn1)c1ccc(F)cc1F (stereo not drawn) | 16 µg/mL (≈ 28.8 µM) | 16 µg/mL (≈ 28.8 µM) | 32 µg/mL (≈ 57.7 µM) | > 64 µg/mL | 16 µg/mL (≈ 28.8 µM) | 32 µg/mL (≈ 57.7 µM) |
| OC(CN1CCN(c2ccc(/N=C/c3ccc(Br)cc3)cc2F)CC1)(Cn1cncn1)c1ccc(F)cc1F (stereo not drawn) | 32 µg/mL (≈ 53.4 µM) | 8 µg/mL (≈ 13.3 µM) | 32 µg/mL (≈ 53.4 µM) | > 64 µg/mL | 8 µg/mL (≈ 13.3 µM) | 16 µg/mL (≈ 26.7 µM) |
| Cc1ccc(/C=N/c2ccc(N3CCN(CC(O)(Cn4cncn4)c4ccc(F)cc4F)CC3)c(F)c2)cc1 (stereo not drawn) | 16 µg/mL (≈ 29.9 µM) | 32 µg/mL (≈ 59.9 µM) | 8 µg/mL (≈ 15 µM) | > 64 µg/mL | 16 µg/mL (≈ 29.9 µM) | 16 µg/mL (≈ 29.9 µM) |
| OC(CN1CCN(c2ccc(/N=C/c3ccc(OCc4cccc(Cl)c4)cc3)cc2)CC1)(Cn1cncn1)c1ccc(F)cc1F (stereo not drawn) | > 64 µg/mL | 16 µg/mL (≈ 24.9 µM) | 64 µg/mL (≈ 99.5 µM) | > 64 µg/mL | 32 µg/mL (≈ 49.8 µM) | 2 µg/mL (≈ 3.11 µM) |
| OC(CN1CCN(c2ccc(/N=C/c3ccc(OCc4ccccc4)cc3)cc2)CC1)(Cn1cncn1)c1ccc(F)cc1F (stereo not drawn) | 64 µg/mL (≈ 105 µM) | > 64 µg/mL | 16 µg/mL (≈ 26.3 µM) | > 64 µg/mL | 8 µg/mL (≈ 13.1 µM) | 32 µg/mL (≈ 52.6 µM) |
| OC(CN1CCN(c2ccc(/N=C/c3ccc(Cl)cc3Cl)cc2)CC1)(Cn1cncn1)c1ccc(F)cc1F (stereo not drawn) | > 64 µg/mL | 8 µg/mL (≈ 14 µM) | 64 µg/mL (≈ 112 µM) | > 64 µg/mL | 8 µg/mL (≈ 14 µM) | 8 µg/mL (≈ 14 µM) |
| OC(CN1CCN(c2ccc(/N=C/c3ccc(F)cc3)cc2)CC1)(Cn1cncn1)c1ccc(F)cc1F (stereo not drawn) | 64 µg/mL (≈ 123 µM) | 2 µg/mL (≈ 3.84 µM) | 4 µg/mL (≈ 7.68 µM) | > 64 µg/mL | 16 µg/mL (≈ 30.7 µM) | > 64 µg/mL |
| OC(Cn1cncn1)(Cn1cncn1)c1ccc(F)cc1F [FLUCONAZOLE] | 1 µg/mL (≈ 3.27 µM) | 4 µg/mL (≈ 13.1 µM) | 32 µg/mL (≈ 104 µM) | 64 µg/mL (≈ 209 µM) | 8 µg/mL (≈ 26.1 µM) | 8 µg/mL (≈ 26.1 µM) |
